Screening data from PubChem.
HNF4A DNA FP: change in binding of human HNF4 alpha to DNA | AID 1224865 | P41235 | activity change, % at 10 µM | 0.3% of 360,000 active | HNF4a-FITC DNA binding, fluorescence polarization, 1 h; in the data active = activity change above about 30%, passing the limit was not always enough
NR1D1 modulator: Rev-erb alpha (human) modulation; activity, % at 10 µM; AID 1259318; 0.79% of 370,000 active; Rev-erbα–FITC-DNA binding, fluorescence polarization, 90 min; P20393;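 active = activity above about 14%, limit read from the data; passing the limit was not always enough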;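 note: 0% = DMSO wells with 35 nM protein and 100% = DMSO wells with 750 nM protein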
aDG glyco up: increases alpha dystroglycan glycosylation; Pro5-aDG cells, alpha-DG glycosylation AlphaScreen (IIH6); 0% Pro5, 100% B10-LARGE cell signal; activation, % at 10 µM; 0.22% of 360,000 active; AID 624168;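 active = activation of at least 8% versus controls, or a plate z-score of at least 8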;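 note: Pro5 are CHO cells carrying HIG-tagged alpha-DG that lacks glycosylation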
CSN inh: CSN deneddylation inhibition; Q92905; Purified CSN, SCF-Nedd8-OG deneddylation, fluorescence polarization; inhibition, % at 12.5 µM; 0.38% of 360,000 active;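 active = pattern-corrected inhibition above about 35%, with an unprinted fluorescence ratio check between 0.5 and 1.5, limit read from the data, passing the limit was not always enough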;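 note: 0% = enzyme with substrate and 100% = substrate without enzyme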
Target sequence (Q92905 whole entry, looked up, one chain of several): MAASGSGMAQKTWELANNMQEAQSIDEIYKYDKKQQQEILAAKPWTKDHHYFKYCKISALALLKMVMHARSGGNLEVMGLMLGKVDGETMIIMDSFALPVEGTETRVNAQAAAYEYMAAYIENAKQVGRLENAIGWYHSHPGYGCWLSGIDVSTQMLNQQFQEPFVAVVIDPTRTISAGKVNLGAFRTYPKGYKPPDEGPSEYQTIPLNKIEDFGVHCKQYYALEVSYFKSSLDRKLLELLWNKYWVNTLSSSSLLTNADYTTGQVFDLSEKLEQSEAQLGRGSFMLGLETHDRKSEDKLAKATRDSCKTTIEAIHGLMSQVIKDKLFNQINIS
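Assay system: Purified human Csn5 enzyme expressed in HEK293T cells | Amount: Enzyme 0.24 nM | Measured by: Fluorescence polarization readout | Medium: Tris/NaCl/DTT buffer, pH 7.5 | Compound dosing: One concentration, 12.5 µM, 0.25% DMSO | Times: 90 min incubation of compound, enzyme and substrate at room temperature | Control set: no-enzyme wells high, enzyme-with-substrate wells low | Read-out: % inhibition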
NR1D1 mod conf: confirmation of modulators of human Rev-erb alpha DNA binding. shares compounds with NR1D1 modulator. Rev-erb alpha FITC-DNA binding, fluorescence polarization, 90 min. 61% of 3,000 active. AID 1259319. activation, % at 25 µM;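 active = activation at or above a set limit, or at least 3 SD above the negative control mean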;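 note: 0% = 35 nM protein with DMSO and 100% = 750 nM protein high control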
RORg DNA counter: counter-screen for Rev-erb alpha modulators: RORgamma DNA binding; IC50, µM; shares compounds with NR1D1 modulator; purified RORgamma protein-FITC-DNA binding, fluorescence polarization; 8% of 910 active; AID 1259320;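 active = Compounds whose fitted half-maximal concentration for disrupting protein-DNA binding is below 10 micromolar; the record names Rev-erb in its text, so the target is in doubt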
* hit, by the source's call; i = inactive; nt = no result given. Shown are actives, neighbours in structure and some others; about 1.5% of the full set was active somewhere.

SMILES	HNF4A DNA FP	NR1D1 modulator	aDG glyco up	CSN inh	NR1D1 mod conf	others
Cc1cc(OCC(=O)Nc2cc(-c3nn4c(C)nnc4s3)ccc2C)ccc1Cl	13.9	13.5	-0.1	19.8	nt
COc1cc2c3nnc(-c4ccc(F)cc4)c-3cn(Cc3ccccc3)c2cc1OC	11.9	43.1*	0.4	61.6	44.7*	RORg DNA counter=>40
Cc1cc(C)c(C)c(S(=O)(=O)N2CCSCC2)c1C	-1.9	18.6*	0.0	-2.8	14.1
COc1cccc(C(=O)N/N=c2/oc3ccccc3cc2C(N)=O)c1	1.1	13.6*	0.0	-2.3	0.0
O=C(CSc1nnc2ccc(-c3ccccn3)nn12)Nc1cccc(F)c1	2.7	21.6*	0.0	3.6	15.7*
CNc1ccc2c3c(cccc13)C(=O)N(C)C2=O	-91.0	382.1*	0.2	-73.6	339.1*	RORg DNA counter=>40
CCOC(=O)c1sc(NC(=O)c2ccc(S(=O)(=O)N(C)C)cc2)nc1C	-1.4	36.1*	-0.7	1.0	38.1*	RORg DNA counter=>40
CN1CCCN(C(=O)C2CCCN(C(=O)c3ccc4c(c3)NC(=O)CS4)C2)CC1 (stereo not drawn)	nt	-4.0	nt	nt	nt
O=C(CCc1nc(-c2ccccc2F)no1)NCCc1ccc(F)cc1	nt	-6.6	nt	nt	nt
CCC(=O)NCCNc1nc2cc(C)c(C)cc2cc1C#N	-2.0	-2.4	0.0	5.4	nt
N#Cc1cc(C#N)c(N2CCN(c3cccc(Cl)n3)CC2)nc1N	-2.2	25.6*	0.6	-0.2	71.5*	RORg DNA counter=i
Cc1ccccc1OCC(=O)Nc1cccc2nsnc12	1.7	105.0*	-0.2	2.5	54.6*	RORg DNA counter=i
COc1cc(NC(=O)C2CCCN(S(=O)(=O)c3cccc4cccnc34)C2)cc(OC)c1 (stereo not drawn)	nt	-4.1	nt	nt	nt
Cc1cccc(Nc2nn3c(=O)c4ccccc4nc3s2)c1	75.0*	298.7*	-0.4	31.2	289.5*	RORg DNA counter=i
Cc1nnc(NC(=O)c2cc(-c3ccco3)nc3ccccc23)s1	-21.1	-25.2	-0.1	41.1	nt
CC(NC(=O)c1ccc(N(C)C)cc1)C1CC2CCC1C2 (stereo not drawn)	1.4	31.5*	-0.3	2.2	18.3*
Cc1cc(C(=O)COC(=O)c2ccc(F)cc2)c(C)n1C	-2.7	-10.6	0.3	-4.3	nt
CN(C)/C=C1\C=C2C(=O)c3ccccc3N2C1=O	-110.2	340.4*	0.0	-75.8	229.4*	RORg DNA counter=1.15*
COc1ccc(-c2ccc(C#N)c(SCC(=O)Nc3sc4c(c3C#N)CCC4)n2)cc1	3.9	33.9*	0.4	2.9	13.9
Cc1ccc(-c2cc(-c3ccccc3Cl)c(C#N)c(N)n2)o1	5.7	-0.5	0.3	0.3	nt
Cn1c(N)c(C(=O)COC(=O)C2(c3ccc(F)cc3)CCCC2)c(=O)n(C)c1=O	1.8	-4.2	0.4	-3.6	nt
CC(C)(C)N(Cc1cn(CC2CCCCC2)nn1)S(=O)(=O)c1ccccc1Br	nt	1.7	nt	nt	nt
Cc1cc(Oc2ccc(N)cn2)cc(C)c1Cl	2.9	-2.9	-0.1	8.5	nt
O=C(Cn1c2ccccc2c(=O)c2ccccc21)Nc1cccc(F)c1	3.6	28.0*	-0.2	4.8	15.6
CCCCNC(=O)c1nn2c(C(F)(F)F)cc(-c3ccc(OC)cc3)nc2c1Br	-0.5	48.3*	0.1	-3.9	9.1
SMILES	HNF4A DNA FP	NR1D1 modulator	aDG glyco up	CSN inh	NR1D1 mod conf	others
COc1ccc(C(=O)N/N=C/c2sc3ccccc3c2O)cc1	125.7	nt	1.2	103.8	nt
O=C1CCCc2nc(N3CCN(c4ccccc4)CC3)ncc21	-3.4	24.2*	0.3	-5.4	18.0*
COc1ccc(NC(=O)NNC(=O)c2cc3ccccc3cc2O)cc1	4.7	45.5*	0.1	6.0	29.6*	RORg DNA counter=>40
Cc1cc(C)c2c(N)c(C(=O)c3ccc(Cl)cc3)sc2n1	1.4	2.4	-0.4	-8.8	nt
CCOC(=O)c1c(NC2=NS(=O)(=O)c3ccccc32)sc2c1CCC(C)C2 (stereo not drawn)	4.3	41.4*	-0.2	-19.8	14.1
N#Cc1cnn2c1nc(N1CCCCC1)c1ccccc12	2.5	31.9*	0.3	3.0	3.5
C[C@H](O)[C@@H]1CN2CCc3c([nH]c4c(-c5ccccc5)cccc34)[C@@H]2C[C@@H]1N(C)C(=S)Nc1ccc(C#N)cc1	nt	5.7	nt	nt	nt
C[C@@H](/C=C/C(=O)OC(C)(C)C)Sc1ccc(C(C)(C)C)cc1	nt	-6.6	nt	nt	nt
C[C@@H](CO)N(Cc1cn(Cc2ccccc2)nn1)S(=O)(=O)c1ccc(F)cc1Br	nt	6.1	nt	nt	nt
Cc1c(C(=O)N2CCN(Cc3ccc4c(c3)OCO4)CC2)sc2ncnc(N3CCN(c4ccccc4F)CC3)c12	-2.7	22.0*	0.1	-1.6	17.8*
CN(CC(=O)Nc1ccccc1C(F)(F)F)C(=O)CCc1nc2sc3c(c2c(=O)[nH]1)CCCC3	3.1	30.1*	0.6	10.3	22.4*
Cc1ccc(Sc2cnc3ccccc3n2)cc1	0.3	39.5*	0.1	1.4	32.9*	RORg DNA counter=>40
CC(C)c1cc(C(=O)OCC(=O)NC(=O)NCc2ccco2)c(O)c(C(C)C)c1	-1.2	16.1*	0.2	6.8	5.6
CCC(C)Nc1nc(C)nc2c1nnn2Cc1ccccc1 (stereo not drawn)	nt	-1.1	nt	nt	nt
CCOc1nc(-c2ccccc2)ccc1-c1noc(-c2cccs2)n1	7.3	39.5*	-0.2	5.3	14.5
NS(=O)(=O)c1ccc(CCNC(=O)c2cc(-c3ccccn3)nc3ccc(Br)cc23)cc1	-5.4	33.7*	-0.1	-11.3	30.4*	RORg DNA counter=>40
CC1(C)CC(=O)C2=C(C1)NC1=C(C(=O)c3ccccc31)C2c1ccc(Cl)cc1 (stereo not drawn)	0.6	-4.5	0.4	-8.3	nt
COC(=O)[C@]12C[C@H](CC(=O)NCc3cccs3)C(=O)N(Cc3ccco3)C1=C[C@H](COCc1ccccc1)O[C@@H]2C	nt	11.6	nt	nt	nt
COc1ccc(-c2c(C#N)c(C)nc3c2C(=O)c2ccccc2-3)cc1	24.1	150.6*	-0.3	15.7	122.2*
CCNC(=O)N(C)[C@H]1C[C@H]2c3[nH]c4c(-c5cccc(C)c5)cccc4c3CCN2C[C@H]1[C@H](C)O	nt	-3.3	nt	nt	nt
c1ccc2c(c1)nc(N1CCCCC1)c1ccccc12	-3.7	-1.3	0.0	-0.1	nt
CCCCNc1c(-c2ccc(Sc3ccc(OC)cc3)cc2)nc2cc(C)ccn12	-1.5	21.2*	2.2	5.6	11.3
CCN(CC)c1ccc2cc(C(=O)NCc3ccc(F)cc3)c(=N)oc2c1	64.6	39.8*	1.4	7.3	32.5*	RORg DNA counter=>40
C=CCN1[C@H](Cc2ccccc2)COc2cc(N3CCSCC3)ccc2S1(=O)=O	nt	6.7	nt	nt	nt
Cc1ccc(S(=O)(=O)NCc2ccc(C(=O)N3CCN(c4ccccn4)CC3)cc2)cc1	-0.3	-1.9	0.4	-3.7	nt
CCOC(=O)c1cnc2c(cnn2C)c1NCc1ccc(OC)cc1	2.0	27.5*	1.3	-1.9	22.0*
CC(=O)c1cc2c(cc1N/C(=N/S(=O)(=O)c1ccccc1)c1ccc(Cl)cc1)OCO2	3.8	89.8*	0.5	-8.7	47.8*	RORg DNA counter=>40
